Consider eight compounds from PMC4258449 (Nitric oxide : biology and chemistry / official journal of …, 2014).

Like-named read-outs stand apart in the source and are kept apart here.

A word on the half-life: it is how long it takes for the measured level to halve. As a reminder, the viability is a read-out of living cells in per cent, often relative to untreated cells. A word on the IC50: it is the concentration needed to halve the response being measured.

The subject of data set [1] is MDA-MB-231 and MCF-7 cells. Conditions: cited from earlier work.
The conditions of data set [2]: physiological conditions; cited from earlier work.
For data set [3], the system named is MCF-7 cells. Description: Clonogenic cell viability assay. It counts as cell-based, human. Conditions: MCF-7, 0.5–20 mM, 24 h treatment. The procedure, abridged: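 MCF-7 cells in RPMI 1640 with 10% FBS and penicillin/streptomycin at 37 °C, 5% CO2, were seeded at 400,000 per 60-mm dish and grown 48 h. They were exposed in growth medium for 24 h, PBS-washed twice, trypsinized, counted and replated at 100, 1,000 or 10,000 per plate in triplicate. Colonies were crystal-violet stained after 10–12 d and counted. Experiments were repeated at least twice; mean ± SD.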

Data set [4] is classed as physicochemical. Conditions: for half-life: assay buffer: 50 µM DTPA in phosphate-buffered saline; for k (decomposition rate constant): pH 7.4, 37 °C, assay buffer.
The conditions of data set [5]: guinea pig, pH 7.4.
In data set [6] the test system is MDA-MB-231 breast cancer cells. In words: Intracellular HNO/NO release with DAF-FM-2DA. It counts as cell-based, human. Conditions: 10 µM donor, MDA-MB-231 cells loaded with 10 µM DAF-FM-2DA, 37 °C. A digest of the protocol:
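They then received 10 µM donor, given as ionic diazeniumdiolates in 10 mM NaOH or the ester-protected form in ethanol (<0.1%). The rise in fluorescence (ex 485/em 535 nm) was followed over time at 37 °C. n = 2, six replicates per plate; mean ± SD.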

In data set [7] the test system is MDA-MB-231 cells. Description: MTT viability assay, 5 combined with tamoxifen. It counts as cell-based, human. (Tetrazolium dyes change colour on reduction, which living cells bring about.)
The test system of data set [8] is MCF-7 or MDA-MB-231 cells. Description: MTT viability assay. Conditions: read-out: IC50 (cytotoxicity), 48 h, 10–100 µM. It counts as cell-based, human. A digest of the protocol:
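Breast cancer cells were seeded at 8,000–10,000 per well and grown overnight. They were treated 48 h with test compound (10–100 µM) or ethanol vehicle (<0.1% v/v). MTT (5 mg/mL solution) was added for 1 h at 37 °C, medium was removed, formazan was dissolved in DMSO, and absorbance was read at 550 nm. Growth inhibition was expressed as % of matching control; n ≥ 3, mean ± SD.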

Regarding `[Na+].[Na+].[O-][N+]([O-])=NO` [Angeli’s salt, sodium trioxodinitrate], the “concentration range inhibiting proliferation” value in data set [1] was “millimolar range”. In addition, the half-life in data set [2] is on record as ~ 2 min.

As for `[Na+].[O-]N=[N+]([O-])NC1CCCC1` [Compound 1, Sodium 1-(N-cyclopentylamino)diazen-1-ium-1,2-diolate], in data set [3], the “cytotoxicity (clonogenic assay)” value was “lowest cytotoxicity”. In addition, in data set [4] (pH 7.4), the half-life came out at 3.6 ± 0.08 min. For the same compound, the “k (decomposition rate constant)” value in data set [4] is reported as 3.2 ± 0.07 × 10^−3 s^−1.

`[Na+].[O-]N=[N+]([O-])NC1CCCCC1` [Compound 2, Sodium 1-(N-cyclohexylamino)diazen-1-ium-1,2-diolate] registered a half-life in data set [4] (pH 7.4) of 6.1 ± 0.02 min.

`[Na+].[O-]N=[N+]([O-])NC1CCCCCC1` [Compound 3, Sodium 1-(N-cycloheptylamino)diazen-1-ium-1,2-diolate] gave a half-life in data set [4] (pH 7.4) of 5.9 ± 0.04 min.

In data set [4] (pH 7.4), `[Na+].[O-]N=[N+]([O-])NC1CCCCCCC1` [Compound 4, Sodium 1-(N-cyclooctylamino)diazen-1-ium-1,2-diolate] registered a half-life of 5.4 ± 0.07 min. In data set [4], the “k (decomposition rate constant)” value is recorded as 2.1 ± 0.02 × 10^−3 s^−1.

With `CC(=O)OCON=[N+]([O-])NC1CCCC1` [Compound 5, O^2-(Acetoxymethyl) 1-(cyclopentylamino)diazen-1-ium-1,2-diolate], the “half-life of decomposition in the presence of serum esterases” value in data set [5] was determined as 5.8 min. The “decomposition rate constant at pH 9” value in data set [4] (absence of serum, pH 9) is 5.0 × 10^−3 s^−1. This compound also had a half-life of decomposition in data set [4] (pH 7.4) of 21 min. The “DAF-FM fluorescence signal relative to the four ionic compounds” value in data set [6] is ~ 3 fold. For the same compound, the viability in data set [7] (5 at 75 µM, 48 h, MB-231 cells) turned out to be 75 ± 6%. Besides, the IC50 in data set [8] was roughly 100 µM.

Turning to `CC(C)N[N+]([O-])=N[O-].[Na+]` [IPA/NO, sodium 1-(N-isopropylamino)diazen-1-ium-1,2-diolate], the half-life in data set [2] is given as 6.7 min.

In the case of `CC/C(=C(\c1ccccc1)c1ccc(OCCN(C)C)cc1)c1ccccc1` [tamoxifen, Tamoxifen, reference compound], the viability at 10 µM in data set [7] (Homo sapiens, MDA-MB-231, 48 h) turned out to be 76 ± 13%.
